# The source made the active and inactive calls. No cut-off for these calls is given here. Where a SMILES comes first, the peptide text is derived from it. Bridges are numbered along the chain shown (N, C = ends). [ ]: non-standard residue; d: D form. The star is where a group is joined. Ileψ(thiazoline)Cys = CC[C@H](C)[C@H](N)C1=N[C@H](C(=O)*)CS1; dOrn = NCCC[C@@H](N)C(=O)O
# Key:
# [1] = system: Mycobacterium tuberculosis variant bovis BCG; experiment: Antimicrobial activity against Mycobacterium bovis BCG KOP55 harboring inactivated p55 gene at 5 umol after 14 days by disk diffusion method; assay type: functional
# Outline: (§1)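 Disc assay on Middlebrook 7H10 agar: lawn spread from a suspension of 10^6 cells/ml, discs carrying the redox compound placed on the lawn, halos recorded after 14 days at 37°C.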
# [2] = system: Mycobacterium tuberculosis variant bovis BCG; experiment: Antimicrobial activity against Mycobacterium bovis BCG P55 at 5 umol after 14 days by disk diffusion method; assay type: functional; outline: as §1
# [3] = system: Mycobacterium tuberculosis variant bovis BCG; experiment: Antimicrobial activity against Mycobacterium bovis BCG KOP55 harboring inactivated p55 gene by resazurine microtiter assay; assay type: functional; settings: KOP55, Urine
# Outline: (§2)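 Resazurin microdilution in liquid medium: serial twofold compound dilutions, plates incubated 8 days at 37°C, then 2 more days after adding resazurin. MIC read from the indicator. Run in triplicate and repeated at least three times.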
# [4] = system: Mycobacterium tuberculosis variant bovis BCG; experiment: Antimicrobial activity against Mycobacterium bovis BCG KOP55 harboring inactivated p55 gene by resazurine microtiter assay in presence of 1 mg/liter CCCP; assay type: functional; settings: KOP55, Urine
# Outline: (§3)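 Resazurin microdilution MIC (serial twofold dilutions, 8 days at 37°C plus 2 days after resazurin) run with a fixed subinhibitory level of efflux pump inhibitor (valinomycin, reserpine or CCCP) present throughout. Triplicate, repeated at least three times.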
# [5] = system: Mycobacterium tuberculosis variant bovis BCG; experiment: Antimicrobial activity against Mycobacterium bovis BCG KOP55 harboring pPAZ23 carrying p27-p55 operon by resazurine microtiter assay; assay type: functional; settings: KOP55, Urine; outline: as §2
# [6] = system: Mycobacterium tuberculosis variant bovis BCG; experiment: Antimicrobial activity against Mycobacterium bovis BCG KOP55 harboring pPAZ23 carrying p27-p55 operon by resazurine microtiter assay in presence of 1 mg/liter CCCP; assay type: functional; settings: KOP55, Urine; outline: as §3
# [7] = system: Mycobacterium tuberculosis variant bovis BCG; experiment: Antimicrobial activity against Mycobacterium bovis BCG KOP55 harboring inactivated p55 gene by twofold dilution method; assay type: functional
# Outline: (§4)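 Agar MIC: log-phase cultures diluted to 10^5 cells/ml, 10 µl spotted onto Middlebrook 7H10 plates with serial twofold antibiotic dilutions. Visible growth scored after 21 days at 37°C. Triplicate, repeated at least three times.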
# [8] = system: Mycobacterium tuberculosis variant bovis BCG; experiment: Antimicrobial activity against Mycobacterium bovis BCG KOP55 harboring pPAZ23 carrying p27-p55 operon by twofold dilution method; assay type: functional; outline: as §4
# [9] = system: Mycobacterium tuberculosis variant bovis BCG; experiment: Decrease in intracellular redox potential in Mycobacterium bovis BCG KOP55 harboring inactivated p55 gene assessed as decreased accumulation of formazan at 5 mg/liter after 1 hr by MTT assay; assay type: functional; set-up: scale not given: the % may be the effect or the level left
# Outline: (§5)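 MTT reduction as an index of intracellular redox potential: cultures at OD600 0.2 treated with drug or solvent for 1 h at 37°C in quadruplicate wells, MTT (2 mg/ml stock) added, 3 h further incubation. Formazan solubilised with 10% SDS, 30 min shaking, absorbance at 600 nm. Repeated at least three independent times.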
# [10] = system: Mycobacterium tuberculosis variant bovis BCG; experiment: Effect on intracellular redox potential in Mycobacterium bovis BCG KOP55 harboring pPAZ23 carrying p27-p55 operon assessed as accumulation of formazan at 5 mg/liter after 1 hr by MTT assay; assay type: functional, organism-based; outline: as §5
# [11] = system: Mycobacterium tuberculosis variant bovis BCG; experiment: Decrease in intracellular redox potential in Mycobacterium bovis BCG KOP55 harboring inactivated p55 gene assessed as decreased accumulation of formazan at 256 mg/liter after 1 hr by MTT assay; assay type: functional; set-up: scale not given: the % may be the effect or the level left; outline: as §5
# [12] = system: Mycobacterium tuberculosis variant bovis BCG; experiment: Effect on intracellular redox potential in Mycobacterium bovis BCG KOP55 harboring pPAZ23 carrying p27-p55 operon assessed as accumulation of formazan at 256 mg/liter after 1 hr by MTT assay; assay type: functional, organism-based; outline: as §5
# [13] = system: Mycobacterium tuberculosis variant bovis BCG; experiment: Antimicrobial activity against Mycobacterium bovis BCG KOP55 harboring inactivated p55 gene at 0.125 umol after 14 days by disk diffusion method; assay type: functional; outline: as §1
# [14] = system: Mycobacterium tuberculosis variant bovis BCG; experiment: Antimicrobial activity against Mycobacterium bovis BCG P55 at 0.125 umol after 14 days by disk diffusion method; assay type: functional; outline: as §1
# [15] = system: Mycobacterium tuberculosis variant bovis BCG; experiment: Increase in intracellular redox potential in Mycobacterium bovis BCG KOP55 harboring pPAZ23 carrying p27-p55 operon assessed as increased accumulation of formazan at 64 mg/liter after 1 hr by MTT assay; assay type: functional; outline: as §5
# [16] = system: Mycobacterium tuberculosis variant bovis BCG; experiment: Increase in intracellular redox potential in Mycobacterium bovis BCG KOP55 harboring inactivated p55 gene assessed as increased accumulation of formazan at 64 mg/liter after 1 hr by MTT assay; assay type: functional; outline: as §5
# [17] = system: Mycobacterium tuberculosis variant bovis BCG; experiment: Antimicrobial activity against Mycobacterium bovis BCG P55 by resazurine microtiter assay; assay type: functional; settings: P55, Urine; outline: as §2
# [18] = system: Mycobacterium tuberculosis variant bovis BCG; experiment: Antimicrobial activity against Mycobacterium bovis BCG KOP55 harboring inactivated p55 gene by resazurine microtiter assay in presence of 0.1 mg/liter valinomycin; assay type: functional; settings: KOP55, Urine; outline: as §3
# [19] = system: Mycobacterium tuberculosis variant bovis BCG; experiment: Antimicrobial activity against Mycobacterium bovis BCG KOP55 harboring inactivated p55 gene by resazurine microtiter assay in presence of 0.5 mg/liter reserpine; assay type: functional; settings: KOP55, Urine; outline: as §3
# [20] = system: Mycobacterium tuberculosis variant bovis BCG; experiment: Antimicrobial activity against Mycobacterium bovis BCG KOP55 harboring pPAZ23 carrying p27-p55 operon by resazurine microtiter assay in presence of 0.1 mg/liter valinomycin; assay type: functional; settings: KOP55, Urine; outline: as §3
# [21] = system: Mycobacterium tuberculosis variant bovis BCG; experiment: Antimicrobial activity against Mycobacterium bovis BCG KOP55 harboring pPAZ23 carrying p27-p55 operon by resazurine microtiter assay in presence of 0.5 mg/liter reserpine; assay type: functional; settings: KOP55, Urine; outline: as §3
structure (smiles),measurement,setting,value
OC(CS)C(O)CS (racemic) [DL-DITHIOTHREITOL],inhibition zone (IZ),[1],30 mm
same,inhibition zone (IZ),[2],0 mm
CC[C@H](C)[C@H](N)C1=N[C@H](C(=O)N[C@@H](CC(C)C)C(=O)N[C@H](CCC(=O)O)C(=O)N[C@H](C(=O)N[C@H]2CCCCNC(=O)[C@H](CC(N)=O)NC(=O)[C@@H](CC(=O)O)NC(=O)[C@H](Cc3cnc[nH]3)NC(=O)[C@@H](Cc3ccccc3)NC(=O)[C@H]([C@@H](C)CC)NC(=O)[C@@H](CCCN)NC2=O)[C@@H](C)CC)CS1 [BACITRACIN] ({Ileψ(thiazoline)Cys}-L[dE]IK[dOrn]I[dF]H[dD]N; lactam 4-C),MIC,[3],16 µg/mL
same,MIC,[4],16 µg/mL
same,MIC,[5],> 256 µg/mL
same,MIC,[6],> 256 µg/mL
N#CC(C#N)=NNc1cccc(Cl)c1 [CARBONYL CYANIDE M-CHLOROPHENYLHYDRAZONE],MIC,[3],2 µg/mL
CN(C)CCCN1c2ccccc2Sc2ccc(Cl)cc21 [CHLORPROMAZINE],MIC,[7],4 µg/mL
CC(C)/N=c1\cc2n(-c3ccc(Cl)cc3)c3ccccc3nc-2cc1Nc1ccc(Cl)cc1 [CLOFAZIMINE],MIC,[7],0.025 µg/mL
same,MIC,[8],0.1 µg/mL
same,Activity,[9],15%
same,Activity,[10],inactive
CN(C)C(=O)/N=N/C(=O)N(C)C [DIAMIDE],inhibition zone (IZ),[1],30 mm
same,inhibition zone (IZ),[2],0 mm
same,Activity,[11],35%
same,Activity,[12],inactive
Clc1ccc(COC(Cn2ccnc2)c2ccc(Cl)cc2Cl)cc1 (configuration not stated) [ECONAZOLE],MIC,[7],1.6 µg/mL
same,MIC,[8],6.4 µg/mL
CC[C@@H](CO)NCCN[C@@H](CC)CO [ETHAMBUTOL],MIC,[3],2 µg/mL
CC1=CC(=O)c2ccccc2C1=O [MENADIONE],inhibition zone (IZ),[13],16 mm
same,inhibition zone (IZ),[14],20 mm
same,fold change (FC),[15],3.5
same,fold change (FC),[16],1.3
Cc1c(C)n2c(CBr)c(C)c(=O)n2c1=O [MONOBROMOBIMANE],MIC,[17],500 µM
same,MIC,[3],125 µM
CO[C@@H]1[C@@H](OC(N)=O)[C@@H](O)[C@H](Oc2ccc3c(O)c(NC(=O)c4ccc(O)c(CC=C(C)C)c4)c(=O)oc3c2C)OC1(C)C [NOVOBIOCIN],MIC,[3],2 µg/mL
same,MIC,[4],1 µg/mL
same,MIC,[18],0.5 µg/mL
same,MIC,[19],1 µg/mL
same,MIC,[5],16 µg/mL
same,MIC,[20],8 µg/mL
same,MIC,[6],4 µg/mL
same,MIC,[21],8 µg/mL
O=[N+]([O-])c1cn2c(n1)OC[C@@H](OCc1ccc(OC(F)(F)F)cc1)C2 [PRETOMANID],MIC,[3],0.125 µg/mL
same,MIC,[5],0.25 µg/mL
COC(=O)[C@H]1[C@H]2C[C@@H]3c4[nH]c5cc(OC)ccc5c4CCN3C[C@H]2C[C@@H](OC(=O)c2cc(OC)c(OC)c(OC)c2)[C@@H]1OC [RESERPINE],MIC,[3],2 µg/mL
same,MIC,[5],2 µg/mL
CO[C@H]1/C=C/O[C@@]2(C)Oc3c(C)c(O)c4c(O)c(c(/C=N/N5CCN(C)CC5)c(O)c4c3C2=O)NC(=O)/C(C)=C\C=C\[C@H](C)[C@H](O)[C@@H](C)[C@@H](O)[C@@H](C)[C@H](OC(C)=O)[C@@H]1C [RIFAMPIN],MIC,[3],0.0004 µg/mL
same,MIC,[4],0.0002 µg/mL
same,MIC,[18],0.0002 µg/mL
same,MIC,[19],0.0004 µg/mL
same,MIC,[5],0.0032 µg/mL
same,MIC,[20],0.0016 µg/mL
same,MIC,[6],0.0008 µg/mL
same,MIC,[21],0.0016 µg/mL
Oc1cc(Cl)ccc1Oc1ccc(Cl)cc1Cl [TRICLOSAN],MIC,[7],8 µg/mL
CC(C)[C@@H]1NC(=O)[C@H](C)OC(=O)[C@@H](C(C)C)NC(=O)[C@@H](C(C)C)OC(=O)[C@H](C(C)C)NC(=O)[C@H](C)OC(=O)[C@@H](C(C)C)NC(=O)[C@@H](C(C)C)OC(=O)[C@H](C(C)C)NC(=O)[C@H](C)OC(=O)[C@@H](C(C)C)NC(=O)[C@@H](C(C)C)OC1=O [VALINOMYCIN],MIC,[3],0.2 µg/mL
same,MIC,[5],0.4 µg/mL
CN[C@H](CC(C)C)C(=O)N[C@H]1C(=O)N[C@@H](CC(N)=O)C(=O)N[C@H]2C(=O)N[C@H]3C(=O)N[C@H](C(=O)N[C@H](C(=O)O)c4cc(O)cc(O)c4-c4cc3ccc4O)[C@H](O)c3ccc(c(Cl)c3)Oc3cc2cc(c3O[C@@H]2O[C@H](CO)[C@@H](O)[C@H](O)[C@H]2O[C@H]2C[C@](C)(N)[C@H](O)[C@H](C)O2)Oc2ccc(cc2Cl)[C@H]1O [VANCOMYCIN],MIC,[3],0.25 µg/mL
same,MIC,[4],0.25 µg/mL
same,MIC,[5],4 µg/mL
same,MIC,[20],4 µg/mL

# — ChEMBL document CHEMBL1649585, “Role of the Mycobacterium tuberculosis P55 efflux pump in intrinsic drug resistance, oxidative stress responses, and growth” (2009)
